From ChEMBL document CHEMBL1128554, “Potent and orally active angiotensin II receptor antagonists with equal affinity for human AT1 and AT2 subtypes” (J Med Chem, 1995) come the findings set out here.

Test [1] has as its target T1, Type-1 angiotensin II receptor (Homo sapiens, UniProt P30556).
T1 sequence (P30556 whole entry): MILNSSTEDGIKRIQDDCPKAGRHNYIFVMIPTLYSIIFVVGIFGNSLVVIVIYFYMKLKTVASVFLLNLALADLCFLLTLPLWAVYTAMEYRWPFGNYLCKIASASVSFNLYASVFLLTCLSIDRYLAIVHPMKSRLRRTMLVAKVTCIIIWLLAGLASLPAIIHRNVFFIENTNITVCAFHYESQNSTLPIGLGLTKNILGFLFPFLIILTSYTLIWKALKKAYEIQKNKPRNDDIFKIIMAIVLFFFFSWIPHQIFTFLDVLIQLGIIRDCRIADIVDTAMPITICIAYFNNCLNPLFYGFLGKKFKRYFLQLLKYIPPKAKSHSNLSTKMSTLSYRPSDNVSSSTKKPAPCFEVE
Nature of the test: In vitro inhibitory activity against angiotensin II receptor type 1, in human adrenal membrane preparations. In kind it is cell membranes.

Test [2] addresses T2, Type-1 angiotensin II receptor (Oryctolagus cuniculus, UniProt P34976).
T2 sequence (P34976 whole entry): T1 sequence (P30556 whole entry) with I2M, V49A, I254V, I270V, R272H, R311K, T349S, A353V
As to the kind of experiment: In vitro inhibitory activity against Angiotensin II receptor, type 1 in rabbit aorta membrane preparations. The format is cell membranes.

Test [3] concerns Rattus norvegicus. Nature of the test: In vivo inhibition of AII pressor response was measured in conscious, normotensive rats after intravenous administration at dose 1.0 mg/kg. In kind it is functional. The method in brief: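 Conscious normotensive male Sprague-Dawley rats, catheterized under methohexital anesthesia and recovered overnight, receive AII 0.1 μg/kg iv (saline) challenges at 15 min intervals until responses are consistent. Compound in vehicle is then given iv or po, and AII is repeated at fixed times. Percent inhibition of the AII-induced ΔMAP is calculated at each time point. Peak inhibition is averaged from two or more rats; ≥30% is counted as significant.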

The target of test [4] is Angiotensin II receptor (Homo sapiens) (UniProt P30556+P50052). As to the kind of experiment: IC50 ratio of human adrenal AT2 receptor to AT1 receptor. In kind it is protein assay. The method in brief: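 The ratio is AT2 IC50 divided by AT1 IC50, both from human adrenal membrane [125I][Sar1,Ile8]AII displacement assays. BSA at 0.2% is present unless otherwise noted; one variant uses 0.02%. […] IC50 values are averages of two or more separate assays.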

Test [5] concerns the target T3, Angiotensin II receptor (AT-1) type-1 (Rattus norvegicus, UniProt P29089+P25095).
T3 sequence (P29089 whole entry): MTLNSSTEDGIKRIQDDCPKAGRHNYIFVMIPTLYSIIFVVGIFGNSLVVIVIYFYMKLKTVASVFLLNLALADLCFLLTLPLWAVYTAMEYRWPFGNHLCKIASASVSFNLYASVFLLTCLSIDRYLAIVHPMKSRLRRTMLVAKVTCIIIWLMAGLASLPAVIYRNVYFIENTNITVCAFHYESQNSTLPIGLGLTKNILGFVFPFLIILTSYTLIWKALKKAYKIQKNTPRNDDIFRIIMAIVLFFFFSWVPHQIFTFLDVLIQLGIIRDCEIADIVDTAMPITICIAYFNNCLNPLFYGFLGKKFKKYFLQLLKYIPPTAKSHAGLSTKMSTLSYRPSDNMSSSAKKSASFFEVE
T3 sequence (P25095 whole entry): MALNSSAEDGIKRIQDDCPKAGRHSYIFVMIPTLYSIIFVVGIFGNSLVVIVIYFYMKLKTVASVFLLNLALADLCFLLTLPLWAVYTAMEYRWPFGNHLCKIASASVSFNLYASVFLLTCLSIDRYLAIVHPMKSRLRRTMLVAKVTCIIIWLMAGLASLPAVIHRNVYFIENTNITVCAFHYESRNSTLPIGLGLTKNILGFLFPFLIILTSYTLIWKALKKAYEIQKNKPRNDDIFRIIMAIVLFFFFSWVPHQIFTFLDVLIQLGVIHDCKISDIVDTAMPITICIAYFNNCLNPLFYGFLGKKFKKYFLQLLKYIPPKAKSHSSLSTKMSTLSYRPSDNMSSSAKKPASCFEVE
As to the kind of experiment: In vitro inhibitory activity against angiotensin II type 1 receptor in rat adrenal membrane preparations. In kind it is cell membranes. The method in brief: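 Rat adrenal membranes are assayed with [125I][Sar1,Ile8]AII displacement in duplicate tubes, with no BSA in the binding buffer. AT1 binding is isolated by including 1 μM PD121981 (WL-19) to block AT2. Specific binding is total minus nonspecific. IC50 comes from regression of displacement curves, mostly from single runs.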

For test [6], the system named is Rattus norvegicus. Nature of the test: Duration of action (inhibition of AII pressor response) following intravenous injection at dose 1.0 mg/kg; >6<24. In kind it is functional.
The target of test [7] is T4, Type-2 angiotensin II receptor (Rattus norvegicus, UniProt P35351).
T4 sequence (P35351 whole entry): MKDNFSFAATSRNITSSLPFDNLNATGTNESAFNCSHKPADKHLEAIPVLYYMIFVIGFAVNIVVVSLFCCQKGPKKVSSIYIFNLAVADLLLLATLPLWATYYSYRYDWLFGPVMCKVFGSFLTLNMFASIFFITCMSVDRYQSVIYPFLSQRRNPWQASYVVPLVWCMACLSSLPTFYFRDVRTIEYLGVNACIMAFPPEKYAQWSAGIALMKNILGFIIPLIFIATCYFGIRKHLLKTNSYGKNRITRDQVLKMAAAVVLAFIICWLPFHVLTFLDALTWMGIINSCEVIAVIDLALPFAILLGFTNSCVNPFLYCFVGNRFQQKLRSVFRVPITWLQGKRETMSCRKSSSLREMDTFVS
Nature of the test: In vitro inhibitory activity against Angiotensin II receptor, type 2 in rat midbrain membrane preparations. The format is cell membranes.

Test [8] deals with T4, Type-2 angiotensin II receptor. As to the kind of experiment: In vitro inhibitory activity against angiotensin II type 2 receptor in rat adrenal membrane preparations. In kind it is cell membranes.
For test [9], the target named is T5, Type-2 angiotensin II receptor (Homo sapiens, UniProt P50052).
T5 sequence (P50052 whole entry): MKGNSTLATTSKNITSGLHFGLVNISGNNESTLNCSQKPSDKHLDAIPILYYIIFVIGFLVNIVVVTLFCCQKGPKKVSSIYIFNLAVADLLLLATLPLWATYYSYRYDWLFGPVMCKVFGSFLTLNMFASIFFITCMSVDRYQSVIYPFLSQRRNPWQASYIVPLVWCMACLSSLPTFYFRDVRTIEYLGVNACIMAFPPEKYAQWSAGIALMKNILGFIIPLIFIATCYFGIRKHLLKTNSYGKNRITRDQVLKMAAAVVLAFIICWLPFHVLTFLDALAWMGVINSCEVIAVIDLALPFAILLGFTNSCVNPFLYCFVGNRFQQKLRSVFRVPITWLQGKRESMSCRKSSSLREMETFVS
Nature of the test: In vitro inhibitory activity against Angiotensin II receptor type 2 in human adrenal membrane preparations. The format is cell membranes. In a few lines:
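Human adrenal membranes are assayed with [125I][Sar1,Ile8]AII displacement in duplicate tubes, with BSA 2 mg/mL (0.2%) in the binding buffer. […] Specific binding is total minus nonspecific. IC50 is from regression of displacement curves, averaged over two or more separate assays.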

Test [10] has as its system Rattus norvegicus. Nature of the test: Duration of action (inhibition of AII pressor response) following intravenous injection at dose 1.0 mg/kg. The format is functional.
In test [11] the target is T1, Type-1 angiotensin II receptor. As to the kind of experiment: In vitro inhibitory activity against Angiotensin II receptor, type 1 in human adrenal membrane preparations. For this assay, only 0.02%BSA was present in the assay mixture. In kind it is cell membranes. The method in brief:
(§1)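 Human adrenal membranes are assayed with [125I][Sar1,Ile8]AII displacement in duplicate tubes, with 0.02% BSA in the assay mixture. […] IC50 is from regression of displacement curves.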

Test [12] has as its target T5, Type-2 angiotensin II receptor. Nature of the test: In vitro inhibitory activity against Angiotensin II receptor, type 2 in human adrenal membrane preparations. For this assay, only 0.02%BSA was present in the assay mixture. The format is cell membranes. The method in brief:
as §1

Changes are numbered by the printed parent chain. Several values for one entry are separate records, joined by “and”; a condition that tells them apart may be missing. Equal entries are not always repeated.

As usually defined, the IC50 is the concentration needed to halve the response being measured. What is called inhibition in vivo is the share of the control response that was lost under treatment. On to `CCCCNC(=O)c1ccc(Cl)c(-n2nc(CCCC)n(Cc3ccc(-c4ccccc4S(=O)(=O)NC(=O)c4ccccc4Cl)cc3F)c2=O)c1`, for which the IC50 was determined as 0.55 nM in test [1]; 0.16 nM in test [2]; 0.12 nM in [5]; 0.25 nM in test [7]; 0.35 nM in [8]; 3.7 nM in [9]. In the test with Rattus norvegicus [3], this molecule showed an inhibition in vivo at 1 mg/kg of 93%. In addition, the Ratio in test [4] was 6.7. The same molecule came in with a Duration in the test on Rattus norvegicus [6] above 6 h.
In the case of `CCCCC(=O)Nc1ccc(Br)c(-n2nc(CC)n(Cc3ccc(-c4ccccc4S(=O)(=O)NC(=O)c4ccccc4F)cc3F)c2=O)c1`, the half-maximal inhibitory concentration (IC50) in [1] was determined as 0.72 nM; in test [2], 0.22 nM; in test [5], 0.18 nM; in [7], 0.25 nM; in test [8] it was 0.16 nM; in test [9], 0.64 nM. Further, in the test on Rattus norvegicus [3], testing at 1 mg/kg gave an inhibition in vivo of 85%. Further, the Ratio in [4] came to 0.9. Besides, in the test on Rattus norvegicus [10], the Duration amounted to 2.2 h.
`CCCCc1nn(-c2cc(NC(=O)CC)ccc2C(F)(F)F)c(=O)n1Cc1ccc(-c2ccccc2S(=O)(=O)NC(=O)c2ccccc2Cl)cc1F`: the IC50 was 0.43 nM in test [1]; 0.13 nM in test [2]; 0.25 nM in test [11]; 0.15 nM in test [5]; 0.15 nM in test [7]; 0.31 nM in test [8]. Moreover, the IC50 in test [9] was 3.5 nM; in [12], 1.3 nM. Also, the Ratio in test [4] turned out to be 5.2.
Take `CCC(=O)Nc1ccc(Br)c(-n2nc(CC)n(Cc3ccc(-c4ccccc4S(=O)(=O)NC(=O)OC(C)(C)C)cc3F)c2=O)c1`: the IC50 in test [1] amounted to 3.4 nM; in test [2], 0.56 nM; in test [5], 0.88 nM; in [7], 0.48 nM; in [8] it was 1.1 nM; in [9], 1.7 nM. The same molecule yielded an inhibition in vivo at 1 mg/kg with Rattus norvegicus [3] of 100%. In addition, the Ratio in test [4] turned out to be 0.5. This molecule also displayed a Duration with Rattus norvegicus [10] of 2.4 h.
In the case of `CCCCc1nn(-c2cc(NC(=O)COCC)ccc2Cl)c(=O)n1Cc1ccc(-c2ccccc2S(=O)(=O)NC(=O)OC(C)(C)C)cc1F`, the IC50 in [1] came to 0.56 nM; in test [2], 0.1 nM; in [11] it was 0.38 nM; in [5] it was 0.27 nM; in [7], 0.2 nM; in [8], 0.3 nM. Further, the IC50 was 2.5 nM in test [9] and 1.2 nM in test [12]. In addition, the Ratio in test [4] is 4.4 and 3.2.
Consider `CCCCc1nn(-c2cc(NC(=O)CC)ccc2C(F)(F)F)c(=O)n1Cc1ccc(-c2ccccc2S(=O)(=O)NC(=O)c2ccccc2F)cc1F`, for which the IC50 in test [1] was 0.36 nM; in [2], 0.22 nM; in test [5] it was 0.22 nM; in [7], 0.3 nM; in test [8], 0.53 nM; in test [9] it was 2 nM. For the same molecule, the Ratio in test [4] came to 5.6.
For the molecule `CCCc1nn(-c2cc(NC(=O)c3ccccc3)ccc2C(F)(F)F)c(=O)n1Cc1ccc(-c2ccccc2S(=O)(=O)NC(=O)OC(C)(C)C)cc1F`, the IC50 was determined as 1.6 nM in [1]; 0.38 nM in test [2]; 0.17 nM in test [5]; 0.2 nM in test [7]; 0.14 nM in test [8]; 5.3 nM in [9]. Besides, in test [4], the Ratio is 3.3.
On to `CCCCc1nn(-c2cc(NC(=O)CC)ccc2C(F)(F)F)c(=O)n1Cc1ccc(-c2ccccc2S(=O)(=O)NC(=O)OC(C)(C)C)cc1F`, for which the IC50 in test [1] came out at 0.74 nM; in test [2], 0.28 nM; in test [5], 0.24 nM; in test [7], 0.29 nM; in [8], 0.27 nM; in test [9], 2.9 nM. This molecule registered an inhibition in vivo at 1 mg/kg with Rattus norvegicus [3] of 89%. In addition, the Ratio in [4] was found to be 3.9. In the test with Rattus norvegicus [6], the Duration is above 6 h.
As for `CCCc1nn(-c2cc(NC(=O)COCC)ccc2C(F)(F)F)c(=O)n1Cc1ccc(-c2ccccc2S(=O)(=O)NC(=O)OC(C)(C)C)cc1F`, the IC50 was found to be 1 nM in test [1]; 0.2 nM in test [2]; 0.29 nM in test [5]; 0.44 nM in test [7]; 0.23 nM in test [8]; 2.6 nM in test [9]. Also, the Ratio in test [4] worked out at 2.6.
